Published values gathered from unrelated publications.
OPRK1: Kappa-type opioid receptor (OPRK1, Cavia porcellus, UniProt P41144)
ADRA1A: Alpha-1A adrenergic receptor (ADRA1A, Homo sapiens, UniProt P35348)
GLP2R: Glucagon-like peptide 2 receptor (GLP2R, Homo sapiens, UniProt O95838)
HRH2: Histamine H2 receptor (HRH2, Homo sapiens, UniProt P25021)

With `Cc1cc(C)c(C[C@H](NC(=O)[C@@H](CCCNC(=N)N)NC(=O)[C@@H](N)Cc2c(C)cc(O)cc2C)C(=O)N[C@@H](CCCCN)C(N)=O)c(C)c1` the Ki was 48 nM (OPRK1; ligand displacement; radioligand; cell membranes).
`C[C@H]1CC[C@@]2(OC1)O[C@H]1C[C@H]3[C@@H]4CC[C@@H]5C[C@@H](O[C@@H]6O[C@H](CO)[C@H](O)[C@H](O)[C@H]6O[C@@H]6O[C@H](CO)[C@@H](O)[C@H](O)[C@H]6O)CC[C@]5(C)[C@H]4CC[C@]3(C)[C@H]1[C@@H]2C` gave a Kd of 61700 nM (Angiotensin-converting enzyme 2 (ACE2, Homo sapiens, UniProt Q9BYF1); binding).
`Cc1cc(O)cc(C)c1C[C@H](C)C(=O)N[C@@H]1C/C=C\CC[C@@H](C(N)=O)NC(=O)[C@H](Cc2ccccc2)NC(=O)[C@H](Cc2ccccc2)NC1=O` has a Ki of 185 nM (OPRK1; ligand displacement; radioligand; cell membranes).
The Ki of `CCCC[C@@H](NC(=O)[C@@H](N)Cc1ccc(O)cc1)C(=O)NCC(=O)N[C@@H](Cc1ccc(F)cc1)C(=O)N(C)CCC[C@@]1(c2ccc(F)cc2)OCc2cc(C#N)ccc21` is reported as 6600 nM (ADRA1A; ligand displacement; radioligand).
`CC[C@H](C)[C@H](NC(=O)[C@H](CO)NC(=O)[C@H](CC(=O)O)NC(=O)[C@H](CC(C)C)NC(=O)[C@@H](NC(=O)[C@H](CCCCN)NC(=O)[C@H](CC(N)=O)NC(=O)[C@@H](NC(=O)[C@H](CC(=O)O)NC(=O)[C@H](CO)NC(=O)[C@@H](NC(=O)[C@H](Cc1ccccc1)NC(=O)[C@H](CO)NC(=O)CNC(=O)[C@H](CC(=O)O)NC(=O)[C@@H](NC(=O)[C@@H](N)Cc1c[nH]cn1)C(C)C)[C@@H](C)O)C(C)C)C(C)C)C(=O)N[C@@H](C)C(=O)N[C@@H](C)C(=O)N[C@@H](CCCCN)C(=O)N[C@@H](CCC(=O)O)C(=O)N[C@@H](Cc1ccc(O)cc1)C(=O)N[C@@H](CC(C)C)C(=O)N[C@@H](CCC(N)=O)C(=O)N[C@@H](Cc1c[nH]c2ccccc12)C(=O)N[C@H](C(=O)N[C@@H](CCSC)C(=O)N[C@@H](CC(N)=O)C(=O)N[C@@H](CO)C(=O)N[C@@H](CCCCN)C(=O)N[C@@H](C)C(=O)N[C@@H](CO)C(=O)NCC(=O)O)C(C)C` gave an EC50 of over 1000 nM (GLP2R; reporter gene; agonist; luciferase).
`CNc1nc2cc(OCCCCN3CCN(c4cccc(Cl)c4Cl)CC3)ccc2s1` gave a Ki of 310 nM (HRH2; ligand displacement; radioligand).
`OC(c1ccc(F)cc1)C(F)(F)CCN1CCC(O)(c2ccc(Cl)cc2)CC1` (racemic) gave a Ki of 4830 nM (HRH2; cell-free assay; radioligand).
The Ki of `Cc1cccc(C)c1C[C@H](NC(=O)[C@@H](CCCNC(=N)N)NC(=O)[C@@H](N)Cc1c(C)cc(O)cc1C)C(=O)N[C@@H](CCCCN)C(N)=O` is reported as 4.7 nM (OPRK1; ligand displacement; radioligand; cell membranes).
For `N=C(N)NCCC[C@H]1NC(=O)[C@H](Cc2ccc(O)cc2)NC(=O)[C@H](CCCCN)NC(=O)[C@H](Cc2ccccc2)NC1=O`, the Ki was 67.4 nM (OPRK1; ligand displacement; radioligand; cell membranes).
For `CC[C@H](C)[C@H](NC(=O)[C@H](CC(=O)O)NC(=O)[C@H](CC(N)=O)NC(=O)[C@@H](NC(=O)[C@H](Cc1ccccc1)NC(=O)[C@H](CO)NC(=O)CNC(=O)[C@H](CC(=O)O)NC(=O)[C@H](C)NC(=O)[C@@H](N)Cc1c[nH]cn1)[C@@H](C)O)C(=O)N[C@@H](CC(N)=O)C(=O)N[C@@H](CCCCN)C(=O)N[C@H](C(=O)N[C@@H](CC(C)C)C(=O)N[C@@H](CC(=O)O)C(=O)N[C@H](C(=O)N[C@H](C(=O)N[C@@H](C)C(=O)N[C@@H](C)C(=O)N[C@@H](CCC(N)=O)C(=O)N[C@@H](CCC(=O)O)C(=O)N[C@@H](Cc1ccccc1)C(=O)N[C@@H](CC(C)C)C(=O)N[C@@H](CC(=O)O)C(=O)N[C@@H](Cc1c[nH]c2ccccc12)C(=O)N[C@H](C(=O)N[C@H](C(=O)N[C@@H](CC(N)=O)C(=O)N[C@H](C(=O)N[C@@H](CCC(N)=O)C(=O)N[C@H](C(=O)N[C@H](C(=O)N[C@@H](CCC(=O)O)C(=O)O)[C@@H](C)O)C(C)C)[C@@H](C)O)[C@@H](C)CC)C(C)C)[C@@H](C)CC)[C@@H](C)CC)C(C)C`, the EC50 was over 1000 nM (GLP2R; reporter gene; agonist; luciferase).
`Cc1cc(O)cc(C)c1C[C@H](N)C(=O)N[C@H](CCCNC(=N)N)C(=O)N[C@@H](Cc1c(C)cccc1C(C)C)C(=O)N[C@@H](CCCCN)C(N)=O` has a Ki of 0.236 nM (OPRK1; ligand displacement; radioligand; cell membranes).
The Ki of `Cc1cc(O)cc(C)c1C[C@H](N)C(=O)N[C@H](C)C(=O)NCC(=O)N[C@@H](Cc1ccc(Cl)cc1)C(=O)N(C)CCC[C@@]1(c2ccc(F)cc2)OCc2cc(C#N)ccc21` is reported as 4600 nM (ADRA1A; ligand displacement; radioligand).
`CC[C@H](C)[C@H](NC(=O)[C@H](CCCNC(=N)N)NC(=O)[C@H](CC(C)C)NC(=O)[C@@H](N)Cc1ccccc1)C(=O)N[C@@H](CCCNC(=N)N)C(=O)N1CCC[C@H]1C(=O)N[C@@H](CCCCN)C(=O)O` has a Ki of over 10000 nM (ADRA1A; cell-free assay; radioligand).
